Shown are actives, neighbours in structure and some others; about 3.3% of the full set was active somewhere.
E-sel inducer: E-selectin induction on HUVECs | hit rate 0.37% among 260,000 | activation, % at 7.58 µM | AID 686992 | HUVEC E-selectin immunofluorescence imaging; normalized: neutral wells 0, TNF-alpha wells 100 | P16581;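 active = mean E-selectin-positive cell signal at least 10% of the positive control, reached in at least 60% of replicates, without over 20% cell loss; inconclusive = no rule given, readout overlaps actives, possibly toxicity-flagged; inactive = the rest, including those meeting only one limit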
Target sequence (P16581 whole entry, looked up): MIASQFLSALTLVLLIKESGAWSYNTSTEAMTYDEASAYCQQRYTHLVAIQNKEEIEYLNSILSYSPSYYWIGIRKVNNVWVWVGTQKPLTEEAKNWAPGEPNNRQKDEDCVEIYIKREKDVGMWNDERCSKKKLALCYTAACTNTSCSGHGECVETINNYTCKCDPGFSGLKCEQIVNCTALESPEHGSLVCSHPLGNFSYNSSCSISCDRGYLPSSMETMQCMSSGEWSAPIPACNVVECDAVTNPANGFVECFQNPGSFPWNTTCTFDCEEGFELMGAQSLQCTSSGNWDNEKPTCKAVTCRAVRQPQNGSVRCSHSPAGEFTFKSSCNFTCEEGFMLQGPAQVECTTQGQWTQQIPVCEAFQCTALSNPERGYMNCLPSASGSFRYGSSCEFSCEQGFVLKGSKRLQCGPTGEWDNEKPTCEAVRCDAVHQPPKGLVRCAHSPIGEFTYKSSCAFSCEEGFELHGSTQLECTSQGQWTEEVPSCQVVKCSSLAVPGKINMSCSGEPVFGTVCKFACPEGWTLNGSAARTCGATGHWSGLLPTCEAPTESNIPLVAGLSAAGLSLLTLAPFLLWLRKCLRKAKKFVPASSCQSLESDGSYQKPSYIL
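System: HUVEC / Compound: single concentration / Signal: immunofluorescence imaging / Read-out: percent E-selectin-positive cells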
DENV2 CPE rescue: DENV2-induced cell death inhibition | DENV2-infected cells, cytopathic effect rescue, plate reader | CPE inhibition, % at 9.99 µM | hit rate 1.7% among 350,000; in the data active = CPE inhibition above about 20%, passing the limit was not always enough; inconclusive = no clear call, values can overlap the other calls; tested in BHK-21 cells;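 note: 0% = median of neutral control wells and 100% = median of positive control wells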
XiGFP reactiv: reactivates the inactive X chromosome in mouse fibroblasts | XiGFP mouse fibroblasts, % GFP-positive cells imaging, 3 d; cells co-treated with 5-aza-dC sensitizer; scaled so ellipticine positive control = 100% | activation, % at 7.58 µM | hit rate 0.055% among 360,000 | AID 743238;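 active = mean normalized replicate activation at least 10% and every replicate at or above 10%; inconclusive = only one of the two criteria met; inactive = mean below 10% and not all replicates reach 10%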;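 note: 0% = median of on-plate neutral control wells and 100% = ellipticine 6 µM median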
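Material: XiGFP fibroblasts, SV40-immortalized; Buffer or medium: DMEM containing 5-aza-dC; Compound dosing: single point; Times: 3 days compound exposure.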
PglD DTNB: blocks C. jejuni PglD acetyltransferase activity | hit rate 0.098% among 360,000 | inhibition, % at 12.5 µM | purified PglD enzyme, DTNB colorimetric CoA detection; in the data active = inhibition above about 16%, passing the limit was not always enough; inconclusive = no clear call, values can overlap the other calls
Statin myotox sup: suppression of simvastatin myotoxicity. C2C12 myotubes + simvastatin, ATP luminescence, 48 h; scaled: DMSO 0, geranylgeraniol control 100. rescue of ATP level, % at 7.49 µM. hit rate 0.78% among 330,000. AID 602340;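 active = mean ATP rescue above about 67%, or every replicate alone reaching that limit, limit read from the data, passing the limit was not always enough; inconclusive = no clear call, values can overlap the other calls; inactive = mean under the limit and some replicate under it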;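 note: myotubes were challenged with 10 µM simvastatin during compound exposure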
FGF22 binding: binders of recombinant human FGF22 by thermal shift | activity (Tm shift, normalised), % at 9.99 µM | Q9HCT0 | SYPRO orange fluorescence; percent of sucrose octasulfate shift, DMSO zero | hit rate 1.5% among 340,000 | AID 651658;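 active = mean Tm shift, scaled 0 neutral to 100 positive control, at about 1.3% or above, every replicate too, limit read from the data; inconclusive = no clear call, values can overlap the other calls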
Numbers without * were called inactive; ? = inconclusive; nt = no result shown; ! = a repeat was not active.

SMILES	E-sel inducer	DENV2 CPE rescue	XiGFP reactiv	PglD DTNB	Statin myotox sup	FGF22 binding
C[C@H](CO)N1C[C@H](C)[C@@H](CN(C)Cc2ccccc2)Oc2c(NC(=O)C3CC3)cccc2C1=O	102.1*!	14.5	-0.1	-0.1	6.7	0.2
C[C@@H]1CN([C@@H](C)CO)C(=O)c2cc(N(C)C)ccc2O[C@H]1CN(C)S(=O)(=O)c1ccccc1	-5.5	78.5*	-1.3	19.7	-0.3	-0.4
C[C@H](CO)N1C[C@H](C)[C@@H](CN(C)Cc2ccc(Cl)c(Cl)c2)Oc2ccc(NC(=O)Cc3cn(C)c4ccccc34)cc2CC1=O	13.8	6.6	-0.1	5.5	127.0*	0.0
C=CCN1N=C(/C=C/c2ccc(OC)cc2)CCC1=O	-0.3	-4.2	0.0	6.6	-5.6	0.0
COc1ccc(C2NC(=O)NC(C)=C2C(=O)Nc2cccc(C)c2C)cc1 (stereo not given)	0.2	60.1*	0.2	1.4	-1.0	0.0
Cc1ccc(NC(=O)CN(C)C(=O)c2ccc(NS(=O)(=O)c3ccc4[nH]c(=O)[nH]c4c3)cc2)cc1	4.2	-0.8	0.1	4.1	6.1	0.1
Nc1cccc(S(=O)(=O)c2cccc(N)c2)c1	nt	nt	nt	1.7	6.2	nt
O=S(=O)(c1cnc(Cl)c(Cl)c1)N1CCCc2ccccc21	nt	-3.9	0.0	nt	nt	0.2
C[C@H]1CN([C@@H](C)CO)S(=O)(=O)c2ccc(-c3cccnc3)cc2O[C@@H]1CN(C)C(=O)CN(C)C	-0.1	?	-1.0	2.3	7.1	-0.1
CCCNC(=O)[C@@H]1[C@@H](CO)[C@@H]2Cn3c(ccc(-c4ccncc4)c3=O)[C@H]1N2CC1CC1	-1.4	-8.6	0.1	0.7	10.4	-0.2
O=C(C1CCC1)N1[C@@H](CO)[C@@H](c2ccccc2)C12CN(Cc1ccccc1)C2	-0.2	-4.4	0.0	nt	nt	-0.1
C[C@H](CO)N1C[C@H](C)[C@@H](CN(C)C(=O)Nc2ccccc2)Oc2ccc(NS(=O)(=O)c3ccc(Cl)cc3)cc2CC1=O	0.0	58.3*	0.0	-1.6	3.7	0.1
Cc1cc(C(=O)Nc2ccc(Cl)cc2)n(-c2ccccc2)n1	41.1*	4.0	0.3	3.0	9.2	-0.2
COc1ccc2c3c([nH]c2c1)[C@@H](CO)N(C(=O)Nc1ccc(F)cc1)CC31CCN(S(=O)(=O)c2ccccc2)CC1	-0.7	70.5*	0.4	nt	nt	nt
COC(=O)c1cc(S(=O)(=O)NCCc2ccccc2)c[nH]1	-0.5	-6.2	0.0	7.0	120.0*	-0.1
C[C@@H]1CN([C@@H](C)CO)C(=O)Cc2cc(NC(=O)C3CC3)ccc2O[C@H]1CN(C)CC1CC1	-0.2	-2.4	0.3	-5.4	-13.2	-0.3
CC(C)(C)c1ccc(Cn2nnc3c(=O)[nH]c(C4CCN(C(=O)Cc5cccs5)CC4)nc32)cc1	nt	nt	nt	-3.9	112.3*	nt
CCNc1nc(C(=O)O)nc(N2CCOCC2)n1	-0.1	4.6	0.0	nt	nt	43.1*
O=C(Cn1c(=O)[nH]n(-c2ccccc2)c1=O)N1CCCc2ccccc21	nt	nt	nt	0.0	86.0*	nt
C[C@@H]1CN([C@H](C)CO)S(=O)(=O)c2ccc(/C=C/c3ccccc3)cc2O[C@H]1CN(C)C(=O)NC1CCCCC1	nt	-4.8	-0.1	-0.3	-24.6	-0.7
Cc1ccc(S(=O)(=O)Nc2cccc3c2O[C@H](CN(C)S(=O)(=O)c2ccccc2)[C@@H](C)CN([C@H](C)CO)C3=O)cc1	0.1	-11.6	0.3	3.1	-11.5	-0.1

High-throughput results (PubChem)
